Data taken from ChEMBL document CHEMBL1938370, “Structure-activity relationship studies of sulfonylpiperazine analogues as novel negative allosteric modulators of human neuronal nicotinic receptors” (J Med Chem, 2011).
Calls of active or inactive are those of the source. The calls are words filed in the database; no cut-off is given here.

Experiments:
[1] = biological target: T1, Neuronal acetylcholine receptor; alpha4/beta2 (Homo sapiens, UniProt P17787+P43681); test: Agonist activity at human nAChR alpha4beta2 expressed in HEK ts201 cells assessed as increase in calcium mobilization at 30 uM measured every 1.5 sec by fluorescence analysis; format: functional, cell-based
[2] = biological target: T2, Neuronal acetylcholine receptor; alpha3/beta4 (Homo sapiens, UniProt P30926+P32297); test: Agonist activity at human nAChR alpha3beta4 expressed in HEK ts201 cells assessed as increase in calcium mobilization at 30 uM measured every 1.5 sec by fluorescence analysis; format: functional, cell-based
[3] = biological target: T1, Neuronal acetylcholine receptor; alpha4/beta2; test: Negative allosteric modulation of human nAChR alpha4beta2 expressed in HEK ts201 cells assessed as decrease in epibatidine-induced calcium mobilization up to 100 uM measured every 1.5 sec by fluorescence analysis; format: cell-based
Outline: (§1)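 HEK ts201 cells stably expressing human α4β2 or α3β4 nAChRs were plated on poly-L-ornithine-coated wells at 2.0–2.3 × 10^5 cells/well and used ~24 h later. They were washed with HEPES-buffered Krebs and loaded with 50% Calcium 5 NW dye for 1 h at 24 °C in the dark. Test compound was given at 6 concentrations across 0.1–100 µM, with final DMSO 1% at the top concentration. The agonist was 1 µM epibatidine, and fluorescence (ex 485/em 525 nm) was read every ~1.5 s.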

[4] = biological target: T2, Neuronal acetylcholine receptor; alpha3/beta4; test: Negative allosteric modulation of human nAChR alpha3beta4 expressed in HEK ts201 cells assessed as inhibition of epibatidine-induced calcium mobilization measured every 1.5 sec by fluorescence analysis; format: cell-based; outline: as §1
[5] = biological target: T1, Neuronal acetylcholine receptor; alpha4/beta2; test: Negative allosteric modulation of human nAChR alpha4beta2 expressed in HEK ts201 cells assessed as inhibition of epibatidine-induced calcium mobilization measured every 1.5 sec by fluorescence analysis; format: cell-based; outline: as §1
[6] = biological target: T1, Neuronal acetylcholine receptor; alpha4/beta2; test: Noncompetitive inhibition of human nAChR alpha4beta2 expressed in HEK ts201 cells assessed as inhibition of epibatidine-induced calcium mobilization at 30 uM measured every 1.5 sec by fluorescence analysis; format: cell-based
Outline: (§2)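 Epibatidine concentration-response curves were run with and without 30 µM modulator in HEK ts201 cells expressing human α4β2 or α3β4 nAChRs. Cells were loaded with Calcium 5 NW dye for 1 h at 24 °C in HEPES-buffered Krebs, and fluorescence (ex 485/em 525 nm) was monitored every ~1.5 s.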

[7] = biological target: T2, Neuronal acetylcholine receptor; alpha3/beta4; test: Noncompetitive inhibition of human nAChR alpha3beta4 expressed in HEK ts201 cells assessed as inhibition of epibatidine-induced calcium mobilization at 30 uM measured every 1.5 sec by fluorescence analysis; format: cell-based; outline: as §2
[8] = biological target: T2, Neuronal acetylcholine receptor; alpha3/beta4; test: Negative allosteric modulation of human nAChR alpha3beta4 expressed in HEK ts201 cells assessed as decrease in epibatidine-induced calcium mobilization up to 100 uM measured every 1.5 sec by fluorescence analysis; format: cell-based; outline: as §1
[9] = biological target: T1, Neuronal acetylcholine receptor; alpha4/beta2; test: Relative selectivity, ratio of IC50 for human nAChR alpha3beta4 expressed in HEK ts201 cells to IC50 for human nAChR alpha4beta2 expressed in HEK ts201 cells; format: cell-based
[10] = biological target: T2, Neuronal acetylcholine receptor; alpha3/beta4; test: Negative allosteric modulation of human nAChR alpha3beta4 expressed in HEK ts201 cells assessed as inhibition of epibatidine-induced calcium mobilization at 0.1 to 100 uM measured every 1.5 sec by fluorescence analysis; format: cell-based; outline: as §1
[11] = biological target: T1, Neuronal acetylcholine receptor; alpha4/beta2; test: Negative allosteric modulation of human nAChR alpha4beta2 expressed in HEK ts201 cells assessed as inhibition of epibatidine-induced calcium mobilization at 0.1 to 100 uM measured every 1.5 sec by fluorescence analysis; format: cell-based; outline: as §1

T2 sequence (P30926 whole entry): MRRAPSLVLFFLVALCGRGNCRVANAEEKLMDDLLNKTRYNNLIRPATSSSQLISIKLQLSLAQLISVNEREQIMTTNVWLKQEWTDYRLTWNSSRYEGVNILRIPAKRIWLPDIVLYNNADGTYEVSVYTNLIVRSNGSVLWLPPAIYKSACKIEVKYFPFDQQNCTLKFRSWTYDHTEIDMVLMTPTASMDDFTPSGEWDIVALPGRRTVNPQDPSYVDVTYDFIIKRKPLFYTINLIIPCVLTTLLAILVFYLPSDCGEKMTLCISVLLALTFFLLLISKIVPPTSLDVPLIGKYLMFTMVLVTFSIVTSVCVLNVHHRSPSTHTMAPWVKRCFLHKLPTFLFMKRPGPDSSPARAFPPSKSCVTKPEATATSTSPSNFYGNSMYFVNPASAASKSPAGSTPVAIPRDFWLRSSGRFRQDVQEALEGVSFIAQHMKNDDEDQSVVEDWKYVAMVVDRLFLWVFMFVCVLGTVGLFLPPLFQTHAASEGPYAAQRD
T2 sequence (P32297 whole entry): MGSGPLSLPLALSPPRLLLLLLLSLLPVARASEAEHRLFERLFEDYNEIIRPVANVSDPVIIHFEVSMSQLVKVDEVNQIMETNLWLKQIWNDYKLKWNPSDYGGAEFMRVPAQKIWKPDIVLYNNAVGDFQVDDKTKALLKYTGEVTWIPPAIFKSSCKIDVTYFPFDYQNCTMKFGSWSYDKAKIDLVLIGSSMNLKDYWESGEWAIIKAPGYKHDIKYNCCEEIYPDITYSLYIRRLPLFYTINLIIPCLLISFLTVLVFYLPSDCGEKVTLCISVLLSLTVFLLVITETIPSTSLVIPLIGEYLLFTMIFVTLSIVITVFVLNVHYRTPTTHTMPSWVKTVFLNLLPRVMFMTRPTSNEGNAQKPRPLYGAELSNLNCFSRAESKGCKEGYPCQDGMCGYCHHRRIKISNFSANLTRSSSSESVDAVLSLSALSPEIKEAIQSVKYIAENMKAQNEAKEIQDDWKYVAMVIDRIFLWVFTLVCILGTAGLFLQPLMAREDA
T1 sequence (P17787 whole entry): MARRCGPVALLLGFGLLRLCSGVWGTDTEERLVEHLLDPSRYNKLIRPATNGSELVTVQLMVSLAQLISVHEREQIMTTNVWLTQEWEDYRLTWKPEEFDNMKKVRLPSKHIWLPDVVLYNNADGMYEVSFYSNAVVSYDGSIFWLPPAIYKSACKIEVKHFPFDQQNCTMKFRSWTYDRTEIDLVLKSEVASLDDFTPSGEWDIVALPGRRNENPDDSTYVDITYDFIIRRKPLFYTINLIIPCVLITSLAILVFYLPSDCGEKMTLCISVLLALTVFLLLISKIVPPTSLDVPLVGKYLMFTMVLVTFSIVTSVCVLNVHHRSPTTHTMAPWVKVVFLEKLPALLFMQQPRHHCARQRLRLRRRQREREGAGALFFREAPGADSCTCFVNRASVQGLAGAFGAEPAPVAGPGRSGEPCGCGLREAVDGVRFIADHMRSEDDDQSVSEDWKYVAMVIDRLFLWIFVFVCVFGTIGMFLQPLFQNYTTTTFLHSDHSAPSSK
T1 sequence (P43681 whole entry): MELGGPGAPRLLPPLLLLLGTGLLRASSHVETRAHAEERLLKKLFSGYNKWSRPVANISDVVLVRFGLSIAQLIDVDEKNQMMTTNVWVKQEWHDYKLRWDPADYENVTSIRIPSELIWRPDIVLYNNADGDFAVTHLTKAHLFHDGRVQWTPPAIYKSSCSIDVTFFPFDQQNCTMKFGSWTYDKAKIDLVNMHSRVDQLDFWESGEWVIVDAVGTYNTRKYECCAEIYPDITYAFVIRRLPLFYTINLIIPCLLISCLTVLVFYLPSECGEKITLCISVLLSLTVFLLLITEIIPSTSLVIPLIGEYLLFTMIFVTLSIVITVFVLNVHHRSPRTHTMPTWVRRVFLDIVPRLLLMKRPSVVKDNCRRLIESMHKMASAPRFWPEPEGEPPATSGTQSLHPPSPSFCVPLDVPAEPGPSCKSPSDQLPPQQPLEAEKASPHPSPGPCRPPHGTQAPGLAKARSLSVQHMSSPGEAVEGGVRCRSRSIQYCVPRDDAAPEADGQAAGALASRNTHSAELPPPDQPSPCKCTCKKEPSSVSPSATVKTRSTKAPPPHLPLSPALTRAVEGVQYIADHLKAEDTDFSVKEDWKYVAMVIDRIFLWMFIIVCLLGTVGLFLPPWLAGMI

Structure (SMILES) | Activity [1] | Activity [2] | IC50 [4] | IC50 [5] | other results
O=C(CN1CCN(S(=O)(=O)c2ccc(F)cc2)CC1)Nc1ccc2[nH]ncc2c1 | inactive | inactive |  |  | 
COc1ccc(NC(=O)CN2CCN(S(=O)(=O)c3cccnc3)CC2)cc1 | inactive | inactive | 95 µM |  | IC50 [3]: > 100 µM
COC(=O)c1ccc(NC(=O)CN2CCN(S(=O)(=O)c3ccccc3F)CC2)cc1 | inactive | inactive | 11.2 µM | 12.4 µM | 
O=C(CN1CCN(S(=O)(=O)c2ccccc2)CC1)Nc1ccccc1 | inactive | inactive | 16.4 µM | 9.6 µM | 
O=C(CN1CCN(S(=O)(=O)c2ccccc2F)CC1)Nc1ccc(F)cc1 | inactive | inactive | 13.6 µM | 8 µM | 
O=C(CN1CCN(S(=O)(=O)c2ccc(F)cc2)CC1)Nc1ccccc1F | inactive | inactive |  |  | inhibition [6]: Active; inhibition [7]: Active
O=C(CN1CCN(S(=O)(=O)c2ccccc2F)CC1)Nc1cc[nH]n1 | inactive | inactive |  |  | 
O=C(CN1CCN(S(=O)(=O)c2cccnc2)CC1)Nc1cc[nH]n1 | inactive | inactive |  |  | 
COc1ccc(NC(=O)CN2CCN(S(=O)(=O)c3ccc(F)cc3)CC2)cc1 | inactive | inactive |  |  | 
O=C(CN1CCN(S(=O)(=O)c2ccccc2F)CC1)Nc1ccc(C(=O)O)cc1 | inactive | inactive |  |  | IC50 [8]: > 100 µM; IC50 [3]: > 100 µM
COc1ccc(NC(=O)CN2CCN(S(=O)(=O)c3ccccc3F)CC2)cc1 | inactive | inactive | 19.1 µM | 17.1 µM | Ratio IC50 [9]: 1.1
O=C(CN1CCN(S(=O)(=O)c2ccccc2F)CC1)Nc1ccccc1F | inactive | inactive |  |  | Ratio IC50 [9]: 12
O=C(CN1CCN(S(=O)(=O)c2cccnc2)CC1)Nc1ccn[nH]1 |  |  |  | 83 µM | IC50 [8]: > 100 µM
O=C(CN1CCN(S(=O)(=O)c2ccccc2)CC1)Nc1ccccc1F | inactive | inactive | 4.6 µM | 4.1 µM | 
O=C(CN1CCN(S(=O)(=O)c2ccccc2F)CC1)Nc1ccn[nH]1 |  |  |  |  | IC50 [8]: > 100 µM; IC50 [3]: > 100 µM
O=C(CN1CCN(S(=O)(=O)c2ccc(F)cc2)CC1)Nc1ccccc1 | inactive | inactive |  |  | 
O=C(CN1CCN(S(=O)(=O)c2ccc(F)cc2)CC1)Nc1cc[nH]n1 | inactive | inactive |  |  | 
O=S(=O)(c1ccc(F)cc1)N1CCNCC1 |  |  |  |  | Activity [10]: inactive; Activity [11]: inactive
COc1ccc(S(=O)(=O)N2CCN(CC(=O)Nc3ccccc3F)CC2)cc1 | inactive | inactive | 15.4 µM | 13.4 µM | 
COc1ccc(S(=O)(=O)N2CCN(CC(=O)Nc3ccc(F)cc3)CC2)cc1 | inactive | inactive | 17.1 µM | 23.6 µM | 
O=C(CN1CCN(S(=O)(=O)c2ccc(F)cc2)CC1)Nc1ccc(F)cc1 | inactive | inactive |  |  | 
O=C(CN1CCN(S(=O)(=O)c2ccccc2F)CC1)Oc1ccccc1-c1ccccc1 | inactive | inactive | 23.5 µM | 20.9 µM | 
O=C(CN1CCN(S(=O)(=O)c2cccnc2)CC1)Nc1ccccc1F | inactive | inactive | 49.6 µM | 20.3 µM | 
O=C(CN1CCN(S(=O)(=O)c2ccc(F)cc2)CC1)Oc1ccccc1-c1ccccc1 | inactive | inactive | 23.8 µM | 12.2 µM | 
